According to ChEMBL document CHEMBL3393011, “Magnolol Inhibits RANKL-induced osteoclast differentiation of raw 264.7 macrophages through heme oxygenase-1-dependent inhibition of NFATc1 expression” (J Nat Prod, 2015):
The source made the active and inactive calls.

Assays:
RAW264.7 [1] = assay: Inhibition of NFATc1 expression in RANKL-induced mouse RAW264.7 cells at 20 uM after 24 hrs by immunofluorescence staining in presence of tin protoporphyrin 9 (SnPP); type: functional, cell-based
How it was run: (§1)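 Compound 20 μM, alone or with SnPP 10 μM, plus RANKL 50 ng/mL for 24 h. Nuclear NFATc1 by western blot of nuclear extracts, and by immunofluorescence: methanol-fixed cells, 4% BSA block, anti-NFATc1 1:100 overnight at 4 °C, FITC secondary, DAPI counterstain. n = 5.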

RAW264.7 [2] = assay: Induction of HO-1 protein expression in RANKL-induced mouse RAW264.7 cells up to 20 uM after 48 hrs by Western blot analysis
[3] = target: MAP kinase p38 (Mus musculus) (UniProt P47811+O08911+Q9WUI1+Q9Z1B7); assay: Inhibition of RANKL-stimulated p38 MAPK phosphorylation in mouse RAW264.7 cells at 20 uM by Western blotting analysis; type: cell-based
How it was run: (§2)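 Compound added 2 h before RANKL, followed by 15 min further incubation. Total cell lysates blotted on 12% SDS-PAGE for total and phosphorylated MAPKs, with milk block, primary overnight at 4 °C, HRP secondary, chemiluminescence and densitometry. At least three independent experiments.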

RAW264.7 [4] = assay: Inhibition of MMP9 activity in RANKL-induced mouse RAW264.7 cells at 20 uM after 5 days by gelatin zymography
RAW264.7 [5] = assay: Antiosteoclast activity in mouse RAW264.7 cells assessed as reduction of RANKL-induced osteoclasts differentiation by measuring TRAP positive multinucleated cells after 5 days in presence of tin protoporphyrin 9 (SnPP); type: functional, cell-based
How it was run: (§3)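 RANKL 50 ng/mL for 5 days in α-MEM with 10% FBS after 24 h seeding; SnPP 10 μM with test compound. TRAP+ multinucleated cells (≥3 nuclei) counted after formalin fixation and staining. TRAP activity: fixed cells in 50 mM citrate pH 4.6, 10 mM tartrate, 5 mM pNPP for 1 h, stopped with 0.1 N NaOH, A410, as % of RANKL-alone.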

RAW264.7 [6] = assay: Inhibition of RANKL-induced H2O2 production in mouse RAW264.7 cells pretreated for 2 hrs before RANKL stimulation for 10 mins
RAW264.7 [7] = assay: Inhibition of MMP9 activity in RANKL-induced mouse RAW264.7 cells at 20 uM after 5 days by gelatin zymography in presence of tin protoporphyrin 9 (SnPP)
RAW264.7 [8] = assay: Inhibition of RANKL-induced superoxide anion production in mouse RAW264.7 cells pretreated for 2 hrs before RANKL stimulation for 10 mins
RAW264.7 [9] = assay: Inhibition of RANKL-stimulated ERK phosphorylation in mouse RAW264.7 cells at 20 uM by Western blotting analysis; type: cell-based; how it was run: as §2
RAW264.7 [10] = assay: Antiosteoclast activity in mouse RAW264.7 cells assessed as reduction of RANKL-induced osteoclasts differentiation by measuring TRAP activity after 5 days in presence of tin protoporphyrin 9 (SnPP); type: functional, cell-based; how it was run: as §3
RAW264.7 [11] = assay: Inhibition of RANKL-stimulated JNK phosphorylation in mouse RAW264.7 cells at 20 uM by Western blotting analysis; type: cell-based; how it was run: as §2
RAW264.7 [12] = assay: Inhibition of NFATc1 expression in RANKL-induced mouse RAW264.7 cells at 20 uM after 24 hrs by immunofluorescence staining; type: functional, cell-based; how it was run: as §1
RAW264.7 [13] = assay: Antiosteoclast activity in mouse RAW264.7 cells assessed as reduction of RANKL-induced osteoclasts differentiation by measuring TRAP positive multinucleated cells after 5 days; type: functional, cell-based
How it was run: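 Cells seeded 24 h, then 5 days in α-MEM with 10% FBS, RANKL 50 ng/mL and test compound. Cells fixed in 10% formalin 10 min and TRAP-stained. Multinucleated TRAP+ cells with three or more nuclei counted by light microscopy; mean ± SD, n = 5.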

RAW264.7 [14] = assay: Induction of nuclear accumulation of Nrf2 in RANKL-induced mouse RAW264.7 cells up to 20 uM after 3 hrs by Western blot analysis; type: functional, cell-based
How it was run: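 Nuclear protein extracted with hypotonic then hypertonic (420 mM NaCl) buffers after 3 h RANKL 50 ng/mL with compound. Samples run on 12% SDS-PAGE and immunoblotted; at least three independent experiments.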

RAW264.7 [15] = assay: Cytotoxicity against mouse RAW264.7 cells assessed as cell viability at 5 to 20 uM after 24 hrs by MTT assay; type: cell-based; settings: raw264.7, 24 h
How it was run: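 Cells grown in DMEM with 10% heat-inactivated FBS. Exposure to compound or 0.1% DMSO vehicle for 24 h. MTT added 1 h at 37 °C, formazan dissolved in DMSO and read at 570 nm.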

C=CCc1ccc(O)c(-c2cc(CC=C)ccc2O)c1 [MAGNOLOL]
Non-toxic: Activity (RAW264.7 [15])
inactive: inhibition (RAW264.7 [1]) | Activity (RAW264.7 [5]) | inhibition (RAW264.7 [7]) | Activity (RAW264.7 [10])
active: Activity (RAW264.7 [2]) | inhibition [3] | inhibition (RAW264.7 [4]) | inhibition (RAW264.7 [6]) Dose-dependent effect | inhibition (RAW264.7 [8]) Dose-dependent effect | inhibition (RAW264.7 [9]) | inhibition (RAW264.7 [11]) | inhibition (RAW264.7 [12]) | Activity (RAW264.7 [13]) Dose-dependent effect | Activity (RAW264.7 [14])
